In data set [1] the test system is Leishmania braziliensis. As to the kind of experiment: Antileishmanial activity against Leishmania braziliensis promastigotes after 24 hrs by cell counting. In kind it is functional, organism-based. A digest of the protocol: (§1)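 Promastigotes given drugs in DMSO (at most 1.6% v/v) over 160 to 5 μg/mL for 24 h. Remaining parasites counted in a Neubauer chamber and % inhibition set against DMSO-only and parasite-only controls. IC50 derived by linear regression of % inhibition against log drug concentration.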

Data set [2] can be described thus: Cytotoxicity against macrophages (unknown origin) at 320 ug/ml. The format is cell-based. To be noted: macrophage.
For data set [3], the system named is Leishmania amazonensis. The experiment in a line: Antileishmanial activity against Leishmania amazonensis MHOM/BR/77/LTB0016 promastigotes after 24 hrs by cell counting. In kind it is functional, organism-based. A digest of the protocol: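 L. amazonensis MHOM/BR/77/LTB0016 promastigotes grown at 25 °C in LIT medium with 10% (v/v) heat-inactivated FCS, harvested in late log phase and set to 4 x 10^6 /mL. Drugs in DMSO (up to 1.6% v/v) at 160 to 5 μg/mL for 24 h. Surviving parasites counted in a Neubauer chamber. Inhibition taken against DMSO and untreated controls. IC50 from linear regression of % inhibition versus log concentration.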

For data set [4], the system named is Leishmania chagasi. The experiment in a line: Antileishmanial activity against Leishmania chagasi promastigotes after 24 hrs by cell counting. In kind it is functional, organism-based. The method, boiled down:
as §1

[5] abbreviates: Leishmania amazonensis, MHOM/BR/77/LTB0016, 24 h.

As to `COc1ccc(/N=C(\Nc2ccccc2)c2ccc(OC)cc2)cc1` [listing 1 of 2 here], the figures for the logIC50 in data set [1], in data set [3] and in data set [4] were 1.52, 2.8 and 1.95, respectively. In data set [2], this compound displayed an Activity of 15%.

Take `N=C(N)c1ccc(OCCCCCOc2ccc(C(=N)N)cc2)cc1` [PENTAMIDINE]: the logIC50 in data set [1] (Leishmania braziliensis, 24 h) amounted to 1.36; in data set [3] (setting [5]), 1.05; in data set [4] (Leishmania chagasi, 24 h), 1.76. In addition, the Activity in data set [2] came out at 100%.

For `COc1ccc(/C(=N/c2ccccc2)Nc2ccc(C)cc2)cc1`, the logIC50 in data set [3] (setting [5]) is 2.42.

Turning to `COc1ccc(/C(=N/c2ccccc2)Nc2ccc(F)cc2)cc1`, the logIC50 in data set [3] (setting [5]) was 1.43.

On to `COc1ccc(/C(=N/c2ccccc2)Nc2ccc(S(N)(=O)=O)cc2)cc1`, for which the logIC50 in data set [3] (setting [5]) stood at 1.79.

Take `COc1ccc(/C(=N/c2ccccc2)Nc2ccc(Br)cc2)cc1`: the logIC50 in data set [3] (setting [5]) was determined as 1.34.

`COc1ccc(/C(=N/c2ccccc2)Nc2cccc(OC)c2)cc1` yielded a logIC50 in data set [3] (setting [5]) of 1.68.

In data set [3] (setting [5]), `COc1ccc(/N=C(\Nc2ccccc2)c2cccc(OC)c2)cc1` had a logIC50 of 2.57.

On to `COc1ccc(/C(=N/c2ccccc2)Nc2cccc([N+](=O)[O-])c2)cc1`, for which the logIC50 in data set [3] (setting [5]) was 2.59.

Regarding `COc1ccc(/N=C(\Nc2ccc(OC)cc2)c2ccccc2)cc1` [listing 1 of 2 here], the logIC50 is 2.13 in data set [1] (Leishmania braziliensis, 24 h); 1.62 in data set [3] (setting [5]); more than 3 in data set [4] (Leishmania chagasi, 24 h).

Consider `COc1ccc(/N=C(\Nc2ccc(OC)cc2)c2ccccc2)cc1` [listing 2 of 2 here], for which the figures for the logIC50 in data set [1], in data set [3] and in data set [4] were 2.25, 2.24 and 2.25, respectively. The compound further displayed an Activity in data set [2] of 100%.

For `COc1ccc(/N=C(\Nc2ccccc2)c2ccc(OC)cc2)cc1` [listing 2 of 2 here], the logIC50 came out at 1.42 in data set [1] (Leishmania braziliensis, 24 h); 1.82 in data set [3] (setting [5]); 2.04 in data set [4] (Leishmania chagasi, 24 h).

`COc1ccc(/C(=N/c2ccccc2)Nc2cccc(O)c2)cc1`: in data set [3] (setting [5]), the logIC50 is 2.65.

`COc1ccc(/C(=N/c2ccccc2)Nc2cccc(Cl)c2)cc1` showed a logIC50 in data set [3] (setting [5]) of 1.11.

For `COc1ccc(/N=C(\Nc2ccccc2)c2ccccc2)cc1`, the logIC50 in data set [3] (setting [5]) is 2.8.

As for `COc1ccc(/N=C(\Nc2ccc(OC)cc2)c2ccc(OC)cc2)cc1`, in data set [3] (setting [5]), the logIC50 is more than 3.

Consider `COc1ccc(/C(=N/c2ccccc2)Nc2ccc(O)cc2)cc1`, for which the logIC50 in data set [3] (setting [5]) was determined as 2.51.

Regarding `COc1ccc(/C(=N/c2ccccc2)Nc2ccccc2)cc1` [listing 1 of 2 here], the logIC50 was determined as 1.9 in data set [1], 1.85 in data set [3] and 1.91 in data set [4]. The Activity entry in data set [2] is “Non-toxic”.

With `COc1ccc(/C(=N/c2ccccc2)Nc2ccccc2)cc1` [listing 2 of 2 here], the logIC50 was 2.05 in data set [1] (Leishmania braziliensis, 24 h); 1.9 in data set [3] (setting [5]); 2.76 in data set [4] (Leishmania chagasi, 24 h).

For the compound `COc1ccc(/N=C(\Nc2ccccc2)c2ccc3c(c2)OCO3)cc1`, the logIC50 in data set [3] (setting [5]) was 1.6.

In turn, `COc1ccc(/C(=N/c2ccccc2)Nc2cccc(F)c2)cc1` yielded a logIC50 in data set [3] (setting [5]) of 1.62.

With `COc1cccc(/C(=N/c2ccccc2)Nc2ccccc2)c1`, the logIC50 in data set [3] (setting [5]) was found to be 2.56.

`COc1ccc(/C(=N/c2ccccc2)Nc2ccc(Cl)cc2)cc1` displayed a logIC50 in data set [3] (setting [5]) of 1.9.

In data set [3] (setting [5]), `COc1ccc(/C(=N/c2ccccc2)Nc2ccc([N+](=O)[O-])cc2)cc1` showed a logIC50 of 1.22.

Consider `COc1ccc(/C(=N/c2ccccc2)Nc2ccc(Cl)c([N+](=O)[O-])c2)cc1`, for which, in data set [3] (setting [5]), the logIC50 came out at 1.1.

In the case of `COc1ccc(/C(=N/c2ccccc2)Nc2cccc(C)c2)cc1`, the logIC50 in data set [3] (setting [5]) was 2.42.

For the origin of these results see ChEMBL document CHEMBL2417398, “Synthesis, antileishmanial activity and structure-activity relationship of 1-N-X-phenyl-3-N'-Y-phenyl-benzamidines” (Eur J Med Chem, 2013).
